For 4 compounds, Activity, inhibition and Kd results are on record in ChEMBL document CHEMBL3808362, “Affinity-Guided Design of Caveolin-1 Ligands for Deoligomerization” (J Med Chem, 2016).

The target of series [1] is Albumin (Bos taurus, UniProt P02769). Kind of series: Binding affinity to rhodamine-labeled bovine serum albumin by SPOT screening assay. The class given is ADME. The conditions noted are these: cattle, isolated protein. A digest of the protocol: (§1)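 Peptides synthesized on cellulose SPOT arrays with a double β-Ala linker, screened in duplicate sheets against rhodamine-labeled protein. Sheets were washed and blocked, and SPOT fluorescence was quantified as relative apparent binding. Signal from blank linker-only SPOTs was subtracted on each sheet.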
Albumin, sequence (P02769 whole entry): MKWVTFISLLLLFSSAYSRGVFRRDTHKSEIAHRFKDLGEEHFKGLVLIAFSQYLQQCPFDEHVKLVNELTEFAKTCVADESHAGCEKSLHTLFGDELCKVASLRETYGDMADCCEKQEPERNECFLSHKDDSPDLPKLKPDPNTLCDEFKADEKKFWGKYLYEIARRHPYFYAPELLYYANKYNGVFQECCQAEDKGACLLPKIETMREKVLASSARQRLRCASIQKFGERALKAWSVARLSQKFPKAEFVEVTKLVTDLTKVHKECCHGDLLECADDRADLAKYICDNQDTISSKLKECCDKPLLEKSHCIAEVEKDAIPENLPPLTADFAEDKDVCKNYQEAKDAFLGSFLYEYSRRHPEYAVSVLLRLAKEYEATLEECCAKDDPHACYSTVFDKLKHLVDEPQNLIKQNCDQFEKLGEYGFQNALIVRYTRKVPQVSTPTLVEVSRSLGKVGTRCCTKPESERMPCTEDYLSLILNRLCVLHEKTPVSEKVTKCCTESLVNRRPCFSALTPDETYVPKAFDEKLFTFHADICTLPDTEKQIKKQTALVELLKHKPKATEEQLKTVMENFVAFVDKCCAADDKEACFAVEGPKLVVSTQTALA

Series [2] concerns the target T1, Caveolin-1 (Homo sapiens) (UniProt Q03135).
T1 sequence (whole entry): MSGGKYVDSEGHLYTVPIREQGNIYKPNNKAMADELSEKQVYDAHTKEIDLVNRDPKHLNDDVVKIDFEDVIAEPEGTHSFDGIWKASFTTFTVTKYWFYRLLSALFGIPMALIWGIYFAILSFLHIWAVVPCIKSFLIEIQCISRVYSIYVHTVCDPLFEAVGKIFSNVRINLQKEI
Description: Inhibition of oligomerization of human soluble full length variant CAV at 10 uM by dynamic light scattering analysis. In a few lines: (§2)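 Soluble full-length CAV variant (CAV(FLV)) forms oligomers spontaneously. These were incubated with peptide, and particle size was measured by dynamic light scattering as average diameter and polydispersity. For line 7, incubation was under reducing conditions to disrupt the peptide's disulfide dimerization.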

The species named for series [3] is Homo sapiens. Description: Binding affinity to rhodamine-labeled casein (unknown origin) by SPOT screening assay. A digest of the protocol:
as §1

The target of series [4] is T1, Caveolin-1 (Homo sapiens). Description: Inhibition of oligomerization of human soluble full length variant CAV at 10 uM by dynamic light scattering analysis in presence of TCEP. In a few lines: as §2
For series [5], the species on record is Gallus gallus. Kind of series: Binding affinity to rhodamine-labeled hen egg white lysozyme by SPOT screening assay. A digest of the protocol: as §1
Series [6] has as its target T1, Caveolin-1 (Homo sapiens). Description: Binding affinity to rhodamine-labeled human CAV (1 to 104 residues) expressed in Escherichia coli BL21-DE3 by SPOT screening assay. A digest of the protocol: as §1
The target in series [7] is T1, Caveolin-1 (Homo sapiens). Kind of series: Inhibition of oligomerization of human soluble full length variant CAV by dynamic light scattering analysis. In a few lines:
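CAV(FLV) oligomers were incubated with varied peptide concentrations. Dose dependence was followed by dynamic light scattering as the diameter of separate oligomeric peaks.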

Series [8] concerns the target T2, Caveolin-1 (Homo sapiens, UniProt Q03135).
T2 sequence (Q03135 whole entry): T1 sequence (whole entry)
Description: Binding affinity to human CAV (1 to 104 residues) expressed in Escherichia coli BL21-DE3 by isothermal titration calorimetric analysis.

One may read the Kd as the equilibrium constant for the complex coming apart. Low readings indicate higher affinity, high ones lower affinity.

The structures appear in SMILES notation. Activity calls are given as the source filed them. The rule behind the calls is not given here. Peptide text beside a SMILES is read from it. Where only a bound is given, the exact number is not on record here.

On to `CSCC[C@H](NC(=O)[C@H](Cc1c[nH]c2ccccc12)NC(=O)[C@H](CO)NC(=O)[C@@H](N)CS)C(=O)N[C@@H](CCCNC(=N)N)C(=O)N[C@@H](CC(C)C)C(=O)N[C@@H](CCCCN)C(=O)O` (H-CSWMRLK-OH), for which the Activity entry in series [1] is listed as “Not Active”. Moreover, the inhibition result in series [2] was “Active”. For the same compound, the result in series [3] and in series [5] was inactive. Further, in series [4], the inhibition entry was “inactive”. In series [6], the outcome was Active. The inhibition entry in series [7] was “Dose-dependent effect”.

On to `CSCC[C@H](NC(=O)[C@H](CO)NC(=O)CNC(=O)[C@H](Cc1c[nH]c2ccccc12)NC(=O)[C@H](CCCNC(=N)N)NC(=O)[C@H](CCC(=O)O)NC(=O)[C@H](CC(C)C)NC(=O)[C@H](CCC(=O)O)NC(=O)[C@H](CCSC)NC(=O)[C@H](CC(C)C)NC(=O)[C@@H](N)CCC(=O)O)C(=O)N[C@@H](CC(C)C)C(=O)N[C@@H](CCCCN)C(=O)N[C@@H](CS)C(=O)N[C@@H](Cc1ccccc1)C(=O)O` (H-ELMELERWGSMLKCF-OH), for which the result in series [6] was Active.

Turning to `CSCC[C@H](NC(=O)[C@H](CO)NC(=O)CNC(=O)[C@H](Cc1c[nH]c2ccccc12)NC(=O)[C@@H](N)CCCNC(=N)N)C(=O)N[C@@H](CC(C)C)C(=O)N[C@@H](CCCCN)C(=O)N[C@@H](CS)C(=O)N[C@@H](Cc1ccccc1)C(=O)O` (H-RWGSMLKCF-OH), the result in series [6] was Active.

For the compound `CC[C@H](C)[C@H](NC(=O)[C@H](CC(C)C)NC(=O)[C@H](CO)NC(=O)[C@H](Cc1cnc[nH]1)NC(=O)[C@@H](NC(=O)[C@H](CC(C)C)NC(=O)[C@H](CO)NC(=O)[C@@H](NC(=O)[C@@H](N)Cc1ccc(O)cc1)[C@@H](C)O)[C@@H](C)CC)C(=O)N[C@@H](CCC(=O)O)C(=O)N[C@@H](CCC(=O)O)C(=O)N[C@@H](CO)C(=O)N[C@@H](CCC(N)=O)C(=O)N[C@@H](CC(N)=O)C(=O)N[C@@H](CCC(N)=O)C(=O)N[C@@H](CCC(N)=O)C(=O)N[C@@H](CCC(=O)O)C(=O)N[C@@H](CCCCN)C(=O)N[C@@H](CCC(N)=O)C(=O)N[C@@H](CCC(=O)O)C(=O)N[C@@H](CCCCN)C(=O)N[C@@H](CCC(=O)O)C(=O)N[C@@H](CC(C)C)C(=O)N[C@@H](CCSC)C(=O)N[C@@H](CCC(=O)O)C(=O)N[C@@H](CC(C)C)C(=O)N[C@@H](CCC(=O)O)C(=O)N[C@@H](CCCNC(=N)N)C(=O)N[C@@H](Cc1c[nH]c2ccccc12)C(=O)NCC(=O)N[C@@H](CO)C(=O)N[C@@H](CCSC)C(=O)N[C@@H](CC(C)C)C(=O)N[C@@H](CCCCN)C(=O)N[C@@H](CS)C(=O)N[C@@H](Cc1ccccc1)C(=O)O` (H-YTSLIHSLIEESQNQQEKQEKELMELERWGSMLKCF-OH), in series [8], the Kd is ≤ 155 nM.
